One may read the IC50 as the concentration needed to halve the response being measured.

The target in assay [1] is T1, B2 bradykinin receptor (Homo sapiens, UniProt P30411).
T1 sequence (P30411 whole entry): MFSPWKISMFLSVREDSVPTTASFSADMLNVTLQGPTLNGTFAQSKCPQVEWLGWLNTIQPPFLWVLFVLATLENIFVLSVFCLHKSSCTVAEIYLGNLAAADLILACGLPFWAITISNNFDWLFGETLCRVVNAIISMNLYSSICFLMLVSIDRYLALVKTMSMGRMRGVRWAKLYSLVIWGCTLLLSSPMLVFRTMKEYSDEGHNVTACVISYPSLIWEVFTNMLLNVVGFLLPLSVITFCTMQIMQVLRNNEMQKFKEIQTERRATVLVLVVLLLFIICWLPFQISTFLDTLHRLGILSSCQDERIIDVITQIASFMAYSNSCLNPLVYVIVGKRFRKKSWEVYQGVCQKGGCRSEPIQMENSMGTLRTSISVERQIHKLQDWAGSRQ
The assay is described as follows: Inhibition of [3H]BK (1.0 nM) binding to the human bradykinin receptor B2, expressed in CHO cells. Type of assay: cell-based. In outline: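 Whole CHO (dhfr-) cells stably expressing human B2, seeded 3.0 × 10^4 cells/well and cultured 1 day. Incubated with 1.0 nM [3H]BK plus test compound for 2 h at 4 °C in pH 7.2 HEPES/N-methyl-D-glucamine buffer with bacitracin, enalaprilat and 0.1% BSA. Cells lysed in SDS/NaOH for scintillation counting. Nonspecific binding with 1 μM BK; three experiments.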

The target of assay [2] is T2, B2 bradykinin receptor (Cavia porcellus, UniProt O70526).
T2 sequence (O70526 whole entry): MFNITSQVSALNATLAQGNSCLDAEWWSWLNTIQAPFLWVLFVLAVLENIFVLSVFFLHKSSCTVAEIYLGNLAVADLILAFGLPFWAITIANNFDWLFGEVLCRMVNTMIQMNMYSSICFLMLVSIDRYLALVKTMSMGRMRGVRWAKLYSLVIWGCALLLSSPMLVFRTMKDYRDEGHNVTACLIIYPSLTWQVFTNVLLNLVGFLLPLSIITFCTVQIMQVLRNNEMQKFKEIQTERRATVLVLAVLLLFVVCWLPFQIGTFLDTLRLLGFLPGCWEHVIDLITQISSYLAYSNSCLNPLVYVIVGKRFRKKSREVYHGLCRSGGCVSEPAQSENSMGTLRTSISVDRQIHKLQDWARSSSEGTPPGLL
The assay is described as follows: Concentration required to inhibit specific binding of [3H]-BK(0.06 nM) to the bradykinin receptor B2. In outline: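 Guinea pig (male Hartley) ileum membranes in pH 6.8 TES buffer with phenanthroline, bacitracin, DTT, captopril and 0.1% BSA; 0.2 mg protein/mL incubated with 0.06 nM [3H]BK and varying test concentrations, 60 min at room temperature; filtration on glass fiber filters, scintillation counting. Nonspecific binding with 1 μM unlabeled BK. IC50 averaged over at least three determinations.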

For assay [3], the system named is WI-38. Description: Relative agonistic activity (10 uM) induced PGE-2 production in human fibroblast WI-38 cells compared to bradykinin (100 nM). The format is functional. In outline:
(§1)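 WI-38 human fibroblasts seeded 1 × 10^5 cells/well in E-MEM with 1% FBS, cultured 24 h. Medium replaced with Hanks-BSA buffer, then test compound for 30 min at 37 °C. Supernatant PGE2 measured by EIA, with control (no compound) subtracted. Result expressed relative to 100 nM BK.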

Assay [4] relates to WI-38. Description: Relative agonistic activity (1 uM) induced PGE-2 production in human fibroblast WI-38 cells compared to bradykinin (100 nM). Type of assay: functional. In outline:
as §1

Assay [5] addresses T3, B2 bradykinin receptor (Homo sapiens) (UniProt P30411).
T3 sequence (whole entry): T1 sequence (P30411 whole entry)
The assay is described as follows: (§2) Relative induced inositol phosphate formation in CHO cells expressing the human B2 receptor compared to bradykinin (10 nM). Type of assay: functional, cell-based. The gist of the method: (§3)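 Human B2-expressing CHO cells labeled with [3H]inositol (1 μCi/mL) for 24 h, preincubated with 10 mM LiCl, then exposed to compound for 30 min at 37 °C. Stopped with 5% TCA; IP1–IP3 separated by anion-exchange chromatography and counted. Basal radioactivity subtracted; response expressed relative to 10 nM BK.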

Assay [6] concerns the target T3, B2 bradykinin receptor (Homo sapiens). The assay is described as follows: Relative agonistic activity (10 uM) induced inositol phosphate formation in CHO cells expressing the human B2 receptor compared to bradykinin (10 nM). Type of assay: functional, cell-based. The gist of the method: as §3
The target is the same in assay [7]. The assay is described as §2. The format is functional, cell-based. The gist of the method: as §3
The source holds these as a separate data set.

Assay [8] addresses T2, B2 bradykinin receptor. Description: Concentration required to inhibit specific binding of [3H]-BK(0.06 nM) to the B2 receptor in guinea pig ileum membrane;. Type of assay: tissue-based. In outline: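 Male Hartley guinea pig ileum membranes (homogenised, 1000g debris spin, 10000g pellet) at 0.2 mg protein/mL in pH 6.8 TES buffer with 1,10-phenanthroline, bacitracin, DTT, captopril, 0.1% BSA; incubated with 0.06 nM [3H]BK and varying compound concentrations, 60 min room temperature; GF/B filtration, scintillation counting. Nonspecific binding with 1 μM unlabeled BK; three experiments; IC50 averaged from ≥3 determinations.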

Consider `CNC(=O)c1ccc(/C=C/C(=O)NCC(=O)N(C)c2ccc(Cl)c(COc3cccc4c(OC(C)C)cc(C)nc34)c2Cl)cc1`, for which the IC50 in assay [1] came out at 13 nM; in assay [2] it was 1.2 nM.

In the case of `CCCOc1cc(C)nc2c(OCc3c(Cl)ccc(N(C)C(=O)CNC(=O)/C=C/c4ccc(C(=O)NC)cc4)c3Cl)cccc12`, the half-maximal inhibitory concentration (IC50) came out at 77 nM in assay [1] and 1.2 nM in assay [2].

On to `COCCn1c(OC)nc2c(OCc3c(Cl)ccc(N(C)C(=O)CNC(=O)/C=C/c4ccc(NC(C)=O)nc4)c3Cl)cccc21`, for which the IC50 in assay [1] came to 3.5 nM; in assay [2] it was 4.6 nM. Further, the Relative agonistic activity is 54.8% in assay [3] and 38.3% in assay [4].

In the case of `CCOC(=O)Cn1c(OC)nc2c(OCc3c(Cl)ccc(N(C)C(=O)CNC(=O)/C=C/c4ccc(NC(C)=O)nc4)c3Cl)cccc21`, the values for the IC50 in assay [1] and in assay [2] were 0.91 nM and 4.2 nM, respectively. Also, in assay [3], the Relative agonistic activity amounted to 121%.

With `CNC(=O)c1ccc(/C=C/C(=O)NCC(=O)N(C)c2ccc(Cl)c(COc3cccc4c(OC5CCCC5)cc(C)nc34)c2Cl)cc1`, the IC50 in assay [1] came out at 61 nM; in assay [2], 25 nM.

Consider `CNC(=O)c1ccc(/C=C/C(=O)NCC(=O)N(C)c2ccc(Cl)c(COc3cccc4c(OCc5ccccn5)cc(C)nc34)c2Cl)cc1`, for which the IC50 came out at 0.41 nM in assay [1] and 2.3 nM in assay [2]. The Relative agonistic activity in assay [5] amounted to 59.5%; in assay [6], 56.9%; in assay [7], 51.3%; in assay [3], 140%; in assay [4], 81.2%.

Consider `Cc1cc(OCc2ccccn2)c2cccc(OCc3c(Cl)ccc(N(C)C(=O)CNC(=O)/C=C/c4ccc(C(=O)N(C)C)cc4)c3Cl)c2n1`, for which, in assay [1], the IC50 was determined as 1.4 nM. The Relative agonistic activity in assay [5] came to 34.3%; in assay [7], 22.3%.

`CNC(=O)c1ccc(/C=C/C(=O)NCC(=O)N(C)c2ccc(Cl)c(COc3cccc4c(OCc5ccccn5)cc(C)nc34)c2Cl)cn1`: the IC50 in assay [1] turned out to be 1.4 nM. In addition, the Relative agonistic activity stood at 57.6% in assay [5] and 50.5% in assay [7].

`CNC(=O)c1ccc(/C=C/C(=O)NCC(=O)N(C)c2ccc(Cl)c(COc3cccc4c(OCC(=O)O)cc(C)nc34)c2Cl)cc1`: the IC50 in assay [1] was above 1000 nM; in assay [2] it was 50 nM.

Take `Cc1cc(OCc2ccccn2)c2cccc(OCc3c(Cl)ccc(N(C)C(=O)CNC(=O)/C=C/c4ccc(NC(=O)Cc5ccncc5)nc4)c3Cl)c2n1`: the IC50 in assay [1] amounted to 2.4 nM. The Relative agonistic activity in assay [5] amounted to 40.3%; in assay [7], 39.8%.

In the case of `COc1nc2c(OCc3c(Cl)ccc(N(C)C(=O)CNC(=O)/C=C/c4ccc(NC(C)=O)nc4)c3Cl)cccc2n1Cc1ccccc1`, the IC50 worked out at 2.5 nM in assay [1] and 26 nM in assay [2]. In addition, the results for the Relative agonistic activity in assay [3] and in assay [4] were 73.9% and 84.5%, respectively.

As for `CNC(=O)c1ccc(/C=C/C(=O)NCC(=O)N(C)c2ccc(Cl)c(COc3cccc4c(OC)cc(C)nc34)c2Cl)cc1`, the IC50 in assay [1] amounted to 8.1 nM; in assay [2], 0.23 nM.

As to `CC(=O)Nc1ccc(/C=C/C(=O)NCC(=O)N(C)c2ccc(Cl)c(COc3cccc4c(OCc5ccccn5)cc(C)nc34)c2Cl)cn1`, the IC50 in assay [1] and in assay [2] was 1.2 nM each time. The Relative agonistic activity is 57% in assay [5] and 43.4% in assay [7].

On to `CCOC(=O)COc1cc(C)nc2c(OCc3c(Cl)ccc(N(C)C(=O)CNC(=O)/C=C/c4ccc(C(=O)NC)cc4)c3Cl)cccc12`, for which the IC50 in assay [1] was 2.6 nM; in assay [2], 20 nM. The figures for the Relative agonistic activity in assay [5] and in assay [6] were 53.7% and 66.4%, respectively.

In the case of `COc1nc2c(OCc3c(Cl)ccc(N(C)C(=O)CNC(=O)/C=C/c4ccc(NC(C)=O)nc4)c3Cl)cccc2n1Cc1ccccn1`, in assay [1], the IC50 was 0.68 nM. Moreover, the Relative agonistic activity in assay [3] is reported as 89.5%; in assay [4], 114%.

Regarding `COc1nc2c(OCc3c(Cl)ccc(N(C)C(=O)CNC(=O)/C=C/c4ccc(NC(C)=O)nc4)c3Cl)cccc2n1C`, the Relative agonistic activity in assay [3] came out at 24.2%; in assay [4], 4.2%.

Take `Cc1cc(OCc2ccccn2)c2cccc(OCc3c(Cl)ccc(N(C)C(=O)CNC(=O)/C=C/c4ccc(NC(=O)c5ccncc5)cc4)c3Cl)c2n1`: the IC50 in assay [1] was found to be 0.56 nM; in assay [8], 6.1 nM. In addition, the Relative agonistic activity in assay [5] came out at 26.9%; in assay [7], 42.3%.

As to `Cc1cc(OCc2ccccn2)c2cccc(OCc3c(Cl)ccc(N(C)C(=O)CNC(=O)/C=C/c4ccc(C(=O)Nc5ccncc5)cc4)c3Cl)c2n1`, the IC50 in assay [1] came to 0.4 nM. For the same compound, the Relative agonistic activity in assay [5] is 47.4%; in assay [7], 36.7%.

For `CNC(=O)c1ccc(/C=C/C(=O)NCC(=O)N(C)c2ccc(Cl)c(COc3cccc4c(OCC(=O)N(C)C)cc(C)nc34)c2Cl)cc1`, the IC50 in assay [1] is 3.7 nM; in assay [2], 30 nM. Also, the Relative agonistic activity is 30.8% in assay [5] and 24.4% in assay [6].

Turning to `CCOc1cc(C)nc2c(OCc3c(Cl)ccc(N(C)C(=O)CNC(=O)/C=C/c4ccc(C(=O)NC)cc4)c3Cl)cccc12`, the figures for the IC50 in assay [1] and in assay [2] were 34 nM and 0.19 nM, respectively.

In the case of `Cc1cc(OCc2ccccn2)c2cccc(OCc3c(Cl)ccc(N(C)C(=O)CNC(=O)/C=C/c4ccc(N5CCCC5=O)cc4)c3Cl)c2n1`, the IC50 in assay [1] worked out at 0.83 nM. The figures for the Relative agonistic activity in assay [5] and in assay [7] were 67.4% and 42.9%, respectively.

In the case of `CNC(=O)c1ccc(/C=C/C(=O)NCC(=O)N(C)c2ccc(Cl)c(COc3cccc4c(OCc5ccccn5)cc(C)nc34)c2Cl)cc1OC`, the concentration for half-maximal inhibition (IC50) in assay [1] came out at 0.69 nM. For the same compound, the Relative agonistic activity worked out at 73.9% in assay [5] and 54.9% in assay [7].
